Each block holds one molecule with its values, some of them ahead of it.
Tests used:
human wt-CFTR [1] = molecular target: T1, human wt-CFTR (Homo sapiens, UniProt P13569); assay: Fluorescence assay of CFTR channel function; type: cell-based; conditions: FRT cells expressing wild-type CFTR, in the presence of 0.1 μmol/L forskolin
ΔF508-CFTR [2] = assay: Potentiation of ΔF508-CFTR; type: cell-based; conditions: ΔF508-CFTR versus wt-CFTR
[3] = test system: mouse tracheal submucosal glands; assay: Measurement of individual submucosal gland fluid secretion in mouse trachea; conditions: 10 μmol/L osthole in serosal bathing solution
Procedure, shortened: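 Cranial segment of freshly excised mouse trachea mounted on a sponge, soaked in Krebs–Henseleit solution, mucosal side up in a humidified 5% CO2/95% air chamber at 37°C. Mucosa cleared with saline, nitrogen-dried, then covered with saline-saturated oil. Some tissues pre-incubated 30 min with 20 μmol/L CFTRinh-172. Gland droplets imaged by reflected-light microscopy after stimulation; secretion rate computed from droplet diameter assuming hemispherical shape.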

ΔF508-CFTR [4] = conditions: read-out: affinity in potentiating ΔF508-CFTR; ref Xu et al., 2008; cited from earlier work
human wt-CFTR [5] = molecular target: T1, human wt-CFTR; type: cell-based
rat colonic mucosa = assay: Short-circuit current assay on rat colonic mucosa; conditions: rat distal colonic mucosa

T1 sequence (P13569 whole entry): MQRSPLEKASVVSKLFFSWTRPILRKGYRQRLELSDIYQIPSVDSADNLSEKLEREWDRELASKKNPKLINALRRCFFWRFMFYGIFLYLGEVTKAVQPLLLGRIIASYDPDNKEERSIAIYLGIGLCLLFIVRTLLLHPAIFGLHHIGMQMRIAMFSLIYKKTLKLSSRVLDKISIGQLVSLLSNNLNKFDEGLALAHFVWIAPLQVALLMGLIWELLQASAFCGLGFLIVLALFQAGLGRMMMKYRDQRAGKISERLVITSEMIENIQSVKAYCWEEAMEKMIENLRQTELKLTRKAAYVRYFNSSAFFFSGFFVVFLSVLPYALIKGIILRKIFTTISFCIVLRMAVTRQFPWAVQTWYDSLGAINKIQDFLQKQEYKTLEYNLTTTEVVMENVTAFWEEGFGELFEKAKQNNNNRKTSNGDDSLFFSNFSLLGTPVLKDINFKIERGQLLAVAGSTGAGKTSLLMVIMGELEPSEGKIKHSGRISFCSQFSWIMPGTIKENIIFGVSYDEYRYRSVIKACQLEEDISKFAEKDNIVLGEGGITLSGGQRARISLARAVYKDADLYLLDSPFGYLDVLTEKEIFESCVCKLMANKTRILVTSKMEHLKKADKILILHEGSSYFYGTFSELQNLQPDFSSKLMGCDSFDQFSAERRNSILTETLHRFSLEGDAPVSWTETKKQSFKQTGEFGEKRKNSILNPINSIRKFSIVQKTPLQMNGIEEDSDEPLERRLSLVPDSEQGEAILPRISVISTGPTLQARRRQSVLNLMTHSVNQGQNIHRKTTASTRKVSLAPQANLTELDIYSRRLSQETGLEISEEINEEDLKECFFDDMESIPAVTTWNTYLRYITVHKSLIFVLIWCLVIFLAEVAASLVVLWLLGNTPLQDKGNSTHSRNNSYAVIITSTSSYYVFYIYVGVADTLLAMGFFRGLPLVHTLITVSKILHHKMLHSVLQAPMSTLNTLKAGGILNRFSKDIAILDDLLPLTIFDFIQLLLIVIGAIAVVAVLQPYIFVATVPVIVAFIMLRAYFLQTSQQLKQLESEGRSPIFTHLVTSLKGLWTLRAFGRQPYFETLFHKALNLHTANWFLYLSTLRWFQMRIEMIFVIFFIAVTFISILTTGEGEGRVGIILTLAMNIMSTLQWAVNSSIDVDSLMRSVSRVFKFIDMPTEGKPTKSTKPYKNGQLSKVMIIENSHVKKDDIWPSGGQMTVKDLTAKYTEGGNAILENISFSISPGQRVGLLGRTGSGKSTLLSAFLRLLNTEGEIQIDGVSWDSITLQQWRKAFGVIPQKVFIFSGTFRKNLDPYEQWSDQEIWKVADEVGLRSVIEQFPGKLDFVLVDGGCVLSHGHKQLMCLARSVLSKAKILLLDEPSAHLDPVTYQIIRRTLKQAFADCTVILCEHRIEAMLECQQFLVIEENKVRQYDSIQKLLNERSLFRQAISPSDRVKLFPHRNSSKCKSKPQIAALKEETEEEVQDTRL

Kd (human wt-CFTR [5]): < 0.05 µM
SMILES: COc1ccc2ccc(=O)oc2c1CC=C(C)C [osthole]
stimulation of wt-CFTR-mediated I− influx (human wt-CFTR [1]): stimulated wt-CFTR-mediated I^− influx in a concentration-dependent way
affinity in potentiating ΔF508-CFTR lower than in activating wt-CFTR (ΔF508-CFTR [2]): > 200 fold
increase of fluid secretion rate compared to the saline control [3]: 3.34 fold
Kd (ΔF508-CFTR [4]): ~10 µM

SMILES: CC(C)=CCOc1c2occc2cc2ccc(=O)oc12 [imperatorin]
stimulation of wt-CFTR-mediated I− influx (human wt-CFTR [1]): stimulated wt-CFTR-mediated I^− influx in a concentration-dependent way

block of coumarin-stimulated Cl− current (human wt-CFTR [5]; CFTRinh-172 at 20 μmol/L): completely blocked the activations
SMILES: O=C(O)c1ccc(/C=C2\SC(=S)N(c3cccc(C(F)(F)F)c3)C2=O)cc1 [CFTRinh-172, reference compound]
effect on osthole-stimulated chloride secretion (rat colonic mucosa): completely abolished the osthole-stimulated chloride secretion

SMILES: COc1cc2ccc(=O)oc2cc1OC [scoparone]
stimulation of wt-CFTR-mediated I− influx (human wt-CFTR [1]): stimulated wt-CFTR-mediated I^− influx in a concentration-dependent way

SMILES: O=c1ccc2ccc3occc3c2o1 [isopsoralen]
stimulation of wt-CFTR-mediated I− influx (human wt-CFTR [1]): stimulated wt-CFTR-mediated I^− influx in a concentration-dependent way

Source: article PMC3180640 (Frontiers in Pharmacology, 2011)
